In ChEMBL document CHEMBL1154034, “Piperazinyl-glutamate-pyridines as potent orally bioavailable P2Y12 antagonists for inhibition of platelet aggregation” (Bioorg Med Chem Lett, 2009):

Assays:
P2Y purinoceptor 12 [1] = molecular target: T1, P2Y purinoceptor 12 (Homo sapiens, UniProt Q9H244); assay: Binding affinity to human recombinant P2Y12 receptor expressed in CHO cells; format: cell-based
[2] = Clearance in Sprague-Dawley rat at 2 mg/kg, iv and 5 mg/kg, po; format: ADME, organism-based; conditions: in vivo
Procedure, shortened: (§1)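 Male Sprague–Dawley rats, n = 2–4. Dosed by iv infusion at 2 mg/kg and orally at 5 mg/kg.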

[3] = Volume of distribution at steady state in Sprague-Dawley rat at 2 mg/kg, iv and 5 mg/kg, po; format: ADME, organism-based; conditions: in vivo, read-out: Vdss; procedure, shortened: as §1
[4] = Effective half life in Sprague-Dawley rat at 2 mg/kg, iv and 5 mg/kg, po; format: ADME, organism-based; conditions: in vivo; procedure, shortened: as §1
in vivo = conditions: Sprague-Dawley, rat, po, 5 mg/kg
[5] = Solubility of the compound; format: physicochemical
P2Y purinoceptor 12 [6] = molecular target: T1, P2Y purinoceptor 12; assay: Antagonist activity at human P2Y12 receptor assessed as inhibition of ADP-induced platelet-rich plasma aggregation by turbidimetric method; format: functional, cell-free
[7] = Drug concentration in rat bile at 2 mg/kg, iv after 4 hrs; format: ADME, organism-based; parameters: dose 2 mg/kg, route intravenous; conditions: read-out: Drug uptake
Procedure, shortened: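 Rats dosed at 2 mg/kg iv; bile collected over 4 h and the fraction of dose recovered determined.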

Rattus norvegicus = assay: Antithrombotic activity in po dosed rat arterial thrombosis model assessed as inhibition of ferric chloride-induced thrombus formation; format: functional, organism-based
[8] = tested on: Salmonella enterica subsp. enterica; assay: Toxicity in Salmonella Typhimurium by Ames test; format: organism-based; conditions: salmonella enterica subsp. enterica serovar typhimurium

T1 sequence (Q9H244 whole entry): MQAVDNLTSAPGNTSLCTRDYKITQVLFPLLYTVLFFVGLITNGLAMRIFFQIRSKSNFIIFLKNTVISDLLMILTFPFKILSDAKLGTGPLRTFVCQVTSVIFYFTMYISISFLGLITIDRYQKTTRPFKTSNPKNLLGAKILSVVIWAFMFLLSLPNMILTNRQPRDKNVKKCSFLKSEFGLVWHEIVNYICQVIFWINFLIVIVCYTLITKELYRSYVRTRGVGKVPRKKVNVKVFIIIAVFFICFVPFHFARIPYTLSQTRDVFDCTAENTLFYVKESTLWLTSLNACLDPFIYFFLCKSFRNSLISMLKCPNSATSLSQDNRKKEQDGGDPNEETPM

Row | Compound | Ki (P2Y purinoceptor 12 [1]) [nM] | clearance [2] [mL/min/kg] | Vd [3] [L/kg] | half-life [4] [min] | bioavailability (in vivo) [%] | solubility [5] | Kb (P2Y purinoceptor 12 [1]) [nM] | Kb (P2Y purinoceptor 12 [6]) [nM] | dose excreted at 4 h [7] [%] | Activity (Rattus norvegicus) | Activity [8]
1 | CCCCCCOC(=O)N1CCN(C(=O)[C@H](CCC(=O)O)NC(=O)c2cccc(-c3ccccc3)n2)CC1 | 43 | 29 | 1.7 | 42 | > 95 |  |  |  |  |  | 
2 | CCCCOC(=O)N1CCN(C(=O)[C@H](CCC(=O)O)NC(=O)c2cc(OCCOC)cc(-c3ccccc3)n2)CC1 | 18 | 49 | 1.5 | 24 | 77 |  |  |  |  |  | 
3 | CCCCCOC(=O)N1CCN(C(=O)[C@H](CCC(=O)O)NC(=O)c2cc(N3CCC(CN)CC3)cc(-c3ccccc3)n2)CC1 | 7 | 70 | 2.6 | 24 | 0 |  |  |  |  |  | 
4 | CCCCCOC(=O)N1CCN(C(=O)[C@H](CCC(=O)O)NC(=O)c2cccc(-c3ccccc3)n2)CC1 | 11 | 89 | 10.3 | 78 | 70 |  |  |  |  |  | 
5 | CCCCCOC(=O)N1CCN(C(=O)[C@H](CCC(=O)O)NC(=O)c2cc(N3CCC(COC)CC3)cc(-c3ccccc3)n2)CC1 | 15 | 3 | 0.3 | 42 |  | Soluble | 8.5 | 300 | 70 | Dose-dependent effect | Non-toxic
6 | CCCCCOC(=O)N1CCN(C(=O)[C@H](CCC(=O)O)NC(=O)c2cc(N(C)CCS(C)(=O)=O)cc(-c3ccccc3)n2)CC1 | 15 | 69 | 1.3 | 12 |  |  |  |  |  |  | 
7 | CCCCCOC(=O)N1CCN(C(=O)[C@H](CCC(=O)O)NC(=O)c2cc(OC3CCNCC3)cc(-c3ccccc3)n2)CC1 | 3.8 | 133 | 3.1 | 18 | 1 |  |  |  |  |  | 
8 | CCOC(=O)N1CCN(C(=O)[C@H](CCC(=O)O)NC(=O)c2cc(OC)cc(-c3ccccc3)n2)CC1 | 96 |  |  |  |  |  |  |  |  |  | 
9 | CCOC(=O)N1CCN(C(=O)[C@H](CCC(=O)O)NC(=O)c2cc(OCC3CCNCC3)cc(-c3ccccc3)n2)CC1 | 76 |  |  |  |  |  |  |  |  |  | 
10 | CCOC(=O)N1CCN(C(=O)[C@H](CCC(=O)O)NC(=O)c2cc(OCCN)cc(-c3ccccc3)n2)CC1 | 328 |  |  |  |  |  |  |  |  |  | 
11 | CCOC(=O)N1CCN(C(=O)[C@H](CCC(=O)O)NC(=O)c2cc(OC3CCNCC3)cc(-c3ccccc3)n2)CC1 | 68 |  |  |  |  |  |  |  |  |  | 
